Source: ChEMBL document CHEMBL1821688, “Synthesis and biological evaluation of (±)-3-(2-(2-fluorobenzyloxy) naphthalen-6-yl)-2-aminopropanoic acid derivatives as novel PTP1B inhibitors” (Eur J Med Chem, 2011)
The source made the active and inactive calls. No cut-off for these calls is given here.

Legend:
[1] = target: T1, Tyrosine-protein phosphatase non-receptor type 1 (Homo sapiens, UniProt P18031); test: Inhibition of PTP1B using p-nitrophenyl phosphate as substrate
T1 sequence (P18031 whole entry): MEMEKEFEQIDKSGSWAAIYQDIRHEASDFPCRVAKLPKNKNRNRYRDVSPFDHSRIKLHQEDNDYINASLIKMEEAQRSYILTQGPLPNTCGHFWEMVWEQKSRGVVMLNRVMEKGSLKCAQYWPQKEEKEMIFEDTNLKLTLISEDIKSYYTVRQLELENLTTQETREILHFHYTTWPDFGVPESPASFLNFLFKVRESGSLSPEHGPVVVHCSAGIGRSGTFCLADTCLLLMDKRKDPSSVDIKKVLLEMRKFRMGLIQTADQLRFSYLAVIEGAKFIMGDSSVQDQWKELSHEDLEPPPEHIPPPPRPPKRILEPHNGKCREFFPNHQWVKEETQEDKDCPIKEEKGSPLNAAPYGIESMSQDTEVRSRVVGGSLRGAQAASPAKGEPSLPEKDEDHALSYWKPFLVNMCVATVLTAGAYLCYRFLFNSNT
Method in brief: (§1)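 IC50 values were obtained by regression analysis and reported as mean ± SD of three replicate determinations.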

[2] = Selectivity ratio of IC50 for TCPTP to IC50 for PTP1B
[3] = target: T2, Tyrosine-protein phosphatase non-receptor type 2 (Homo sapiens, UniProt P17706); test: Inhibition of TCPTP; method in brief: as §1
T2 sequence (P17706 whole entry): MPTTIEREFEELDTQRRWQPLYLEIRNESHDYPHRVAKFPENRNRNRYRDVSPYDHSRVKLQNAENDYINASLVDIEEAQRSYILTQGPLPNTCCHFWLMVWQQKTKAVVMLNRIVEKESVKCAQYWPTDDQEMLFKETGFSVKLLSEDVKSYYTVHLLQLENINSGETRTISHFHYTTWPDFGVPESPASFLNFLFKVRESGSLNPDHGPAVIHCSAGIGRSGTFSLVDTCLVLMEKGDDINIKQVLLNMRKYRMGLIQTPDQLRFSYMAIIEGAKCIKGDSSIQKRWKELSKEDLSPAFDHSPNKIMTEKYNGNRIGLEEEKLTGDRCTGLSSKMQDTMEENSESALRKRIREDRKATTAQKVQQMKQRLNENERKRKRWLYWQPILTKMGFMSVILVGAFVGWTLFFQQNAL

[4] = target: T3, M-phase inducer phosphatase 2 (Homo sapiens, UniProt P30305); test: Inhibition of human recombinant CDC25B; method in brief: as §1
T3 sequence (P30305 whole entry): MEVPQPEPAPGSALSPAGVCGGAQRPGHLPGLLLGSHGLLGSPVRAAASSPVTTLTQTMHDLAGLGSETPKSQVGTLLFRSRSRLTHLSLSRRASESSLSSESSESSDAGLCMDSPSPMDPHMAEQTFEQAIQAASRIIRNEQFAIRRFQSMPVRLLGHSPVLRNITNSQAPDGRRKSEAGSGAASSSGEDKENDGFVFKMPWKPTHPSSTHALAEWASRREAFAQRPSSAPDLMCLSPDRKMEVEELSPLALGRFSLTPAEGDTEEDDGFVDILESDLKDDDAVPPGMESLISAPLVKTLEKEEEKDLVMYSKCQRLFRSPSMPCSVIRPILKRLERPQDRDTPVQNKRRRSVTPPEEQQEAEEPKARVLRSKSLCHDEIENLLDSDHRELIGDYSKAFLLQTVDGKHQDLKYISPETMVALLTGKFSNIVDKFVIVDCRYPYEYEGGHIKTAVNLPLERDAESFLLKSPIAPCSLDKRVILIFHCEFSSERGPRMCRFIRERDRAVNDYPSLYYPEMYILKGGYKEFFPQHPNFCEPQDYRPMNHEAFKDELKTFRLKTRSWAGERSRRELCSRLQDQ

[5] = target: T4, Tyrosine-protein phosphatase non-receptor type 6 (Homo sapiens, UniProt P29350); test: Inhibition of human recombinant SHP1 in Tris buffer of pH 8 at 20 ug/mL
T4 sequence (P29350 whole entry): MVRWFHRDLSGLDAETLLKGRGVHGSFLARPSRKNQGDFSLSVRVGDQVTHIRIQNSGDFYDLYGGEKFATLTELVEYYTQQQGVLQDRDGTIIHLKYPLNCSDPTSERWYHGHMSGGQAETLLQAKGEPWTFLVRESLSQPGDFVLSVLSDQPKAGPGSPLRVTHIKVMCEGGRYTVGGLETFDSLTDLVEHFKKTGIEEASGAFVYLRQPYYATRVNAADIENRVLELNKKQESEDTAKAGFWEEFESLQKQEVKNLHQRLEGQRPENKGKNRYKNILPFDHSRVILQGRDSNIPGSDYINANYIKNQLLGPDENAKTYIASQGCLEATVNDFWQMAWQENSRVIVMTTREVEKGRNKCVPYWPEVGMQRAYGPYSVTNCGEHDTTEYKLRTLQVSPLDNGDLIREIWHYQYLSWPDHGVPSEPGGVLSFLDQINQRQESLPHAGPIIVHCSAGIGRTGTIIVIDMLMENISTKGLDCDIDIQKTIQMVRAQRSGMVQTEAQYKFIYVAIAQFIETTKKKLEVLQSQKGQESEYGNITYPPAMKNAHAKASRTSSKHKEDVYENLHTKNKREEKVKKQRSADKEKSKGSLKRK

[6] = target: Receptor-type tyrosine-protein phosphatase alpha (Homo sapiens) (UniProt P18433); test: Inhibition of human recombinant PTPalpha at 20 ug/mL
Receptor-type tyrosine-protein phosphatase alpha (Homo sapiens), sequence (P18433 20-802 limits assumed): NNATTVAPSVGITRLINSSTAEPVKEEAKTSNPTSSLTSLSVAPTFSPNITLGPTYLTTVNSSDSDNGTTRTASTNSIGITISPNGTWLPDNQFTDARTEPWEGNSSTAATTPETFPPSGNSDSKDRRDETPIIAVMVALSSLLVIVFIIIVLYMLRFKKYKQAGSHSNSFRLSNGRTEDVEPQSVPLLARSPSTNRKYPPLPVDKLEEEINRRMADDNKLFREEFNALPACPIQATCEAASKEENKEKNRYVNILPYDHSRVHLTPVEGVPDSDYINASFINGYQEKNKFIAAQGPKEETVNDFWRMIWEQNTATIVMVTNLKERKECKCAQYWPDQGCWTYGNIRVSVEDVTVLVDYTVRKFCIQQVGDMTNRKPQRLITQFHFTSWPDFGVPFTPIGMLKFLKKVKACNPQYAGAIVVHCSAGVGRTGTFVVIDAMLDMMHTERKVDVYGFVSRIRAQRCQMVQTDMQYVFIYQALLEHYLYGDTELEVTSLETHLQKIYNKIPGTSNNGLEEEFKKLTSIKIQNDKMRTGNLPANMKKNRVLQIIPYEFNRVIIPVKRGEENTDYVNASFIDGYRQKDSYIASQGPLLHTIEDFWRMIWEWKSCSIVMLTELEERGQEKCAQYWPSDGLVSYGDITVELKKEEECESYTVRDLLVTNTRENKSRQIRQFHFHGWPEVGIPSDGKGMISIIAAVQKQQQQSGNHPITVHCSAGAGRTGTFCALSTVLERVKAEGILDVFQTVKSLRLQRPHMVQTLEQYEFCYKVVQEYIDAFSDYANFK

[7] = target: Receptor-type tyrosine-protein phosphatase F (Homo sapiens) (UniProt P10586); test: Inhibition of human recombinant LAR at 20 ug/mL
Receptor-type tyrosine-protein phosphatase F (Homo sapiens), sequence (P10586 whole entry): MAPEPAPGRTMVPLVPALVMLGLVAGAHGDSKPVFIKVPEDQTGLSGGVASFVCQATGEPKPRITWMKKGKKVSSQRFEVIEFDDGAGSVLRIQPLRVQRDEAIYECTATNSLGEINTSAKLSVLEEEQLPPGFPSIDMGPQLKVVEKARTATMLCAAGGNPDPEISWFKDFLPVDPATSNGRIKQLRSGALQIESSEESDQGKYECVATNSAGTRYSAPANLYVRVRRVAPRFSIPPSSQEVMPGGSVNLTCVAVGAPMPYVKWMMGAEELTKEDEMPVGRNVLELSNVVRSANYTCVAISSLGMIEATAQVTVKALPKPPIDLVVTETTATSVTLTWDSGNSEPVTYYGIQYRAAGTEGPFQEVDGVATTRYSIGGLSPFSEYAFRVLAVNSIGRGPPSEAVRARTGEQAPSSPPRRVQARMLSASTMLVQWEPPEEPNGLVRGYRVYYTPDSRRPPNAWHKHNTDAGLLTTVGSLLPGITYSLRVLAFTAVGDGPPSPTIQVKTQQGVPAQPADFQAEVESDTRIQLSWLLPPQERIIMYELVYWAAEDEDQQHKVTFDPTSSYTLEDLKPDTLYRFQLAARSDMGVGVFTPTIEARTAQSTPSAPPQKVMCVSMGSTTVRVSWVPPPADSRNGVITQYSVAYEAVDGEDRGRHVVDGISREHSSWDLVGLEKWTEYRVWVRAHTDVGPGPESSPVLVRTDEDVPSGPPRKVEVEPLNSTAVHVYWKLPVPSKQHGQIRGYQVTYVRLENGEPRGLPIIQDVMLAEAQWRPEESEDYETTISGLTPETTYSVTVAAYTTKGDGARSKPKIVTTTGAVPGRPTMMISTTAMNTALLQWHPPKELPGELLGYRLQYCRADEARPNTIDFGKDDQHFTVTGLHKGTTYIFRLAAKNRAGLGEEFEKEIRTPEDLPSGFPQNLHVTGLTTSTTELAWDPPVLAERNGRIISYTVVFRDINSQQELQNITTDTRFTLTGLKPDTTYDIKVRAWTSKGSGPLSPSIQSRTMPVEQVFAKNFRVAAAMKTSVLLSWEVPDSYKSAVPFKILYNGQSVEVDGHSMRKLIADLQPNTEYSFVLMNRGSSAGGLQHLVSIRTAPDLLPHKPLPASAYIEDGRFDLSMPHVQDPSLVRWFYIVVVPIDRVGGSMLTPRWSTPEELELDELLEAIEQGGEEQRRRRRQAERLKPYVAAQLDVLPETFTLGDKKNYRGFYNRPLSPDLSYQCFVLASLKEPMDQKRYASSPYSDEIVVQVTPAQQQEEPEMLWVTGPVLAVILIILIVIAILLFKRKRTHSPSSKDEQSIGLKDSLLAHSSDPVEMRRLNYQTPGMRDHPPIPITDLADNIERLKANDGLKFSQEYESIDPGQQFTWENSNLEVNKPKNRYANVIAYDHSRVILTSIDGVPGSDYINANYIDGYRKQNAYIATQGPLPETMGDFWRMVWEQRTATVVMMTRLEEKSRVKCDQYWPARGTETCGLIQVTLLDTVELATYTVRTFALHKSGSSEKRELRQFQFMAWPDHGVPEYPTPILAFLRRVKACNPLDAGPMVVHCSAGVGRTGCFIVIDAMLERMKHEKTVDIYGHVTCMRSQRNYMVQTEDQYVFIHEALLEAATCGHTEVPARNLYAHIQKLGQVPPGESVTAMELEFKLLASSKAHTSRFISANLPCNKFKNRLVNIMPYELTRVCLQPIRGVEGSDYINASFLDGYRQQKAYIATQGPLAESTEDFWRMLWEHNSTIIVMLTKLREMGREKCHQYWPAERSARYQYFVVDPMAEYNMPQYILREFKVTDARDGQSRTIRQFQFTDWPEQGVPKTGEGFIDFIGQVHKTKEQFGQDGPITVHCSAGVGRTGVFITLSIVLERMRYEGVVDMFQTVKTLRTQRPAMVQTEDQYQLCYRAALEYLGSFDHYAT

[8] = target: T4, Tyrosine-protein phosphatase non-receptor type 6; test: Inhibition of human recombinant SHP1 in Tris buffer at pH 8 using OMPF as substrate; method in brief: as §1
[9] = target: T5, Tyrosine-protein phosphatase non-receptor type 1 (Homo sapiens) (UniProt P18031); conditions: 2.5 to 10 uM
T5 sequence (whole entry): T1 sequence (P18031 whole entry)

[10] = target: T5, Tyrosine-protein phosphatase non-receptor type 1 (Homo sapiens); conditions: 2.5 to 10 uM; remark: listed apart in the source

SMILES	IC50 [1]	Ratio IC50 [2]	IC50 [3]	IC50 [4]	inhibition [5]	inhibition [6]	inhibition [7]	IC50 [8]	inhibition [9]	inhibition [10]
O=C(NC(Cc1ccc2cc(OCc3ccccc3F)ccc2c1)C(=O)O)c1ccccc1 (racemic)	6.55 µM	1	9.43 µM	19.4 µM	inactive	inactive	inactive	–	–	–
COc1ccc(COc2ccc3cc(CC(NC(=O)c4ccccc4)C(=O)O)ccc3c2)cc1 (racemic)	14.3 µM	1	–	–	–	–	–	–	–	–
O=C(NC(Cc1ccc2cc(OCc3ccc(Cl)cc3)ccc2c1)C(=O)O)c1ccccc1 (racemic)	21.7 µM	1	–	–	–	–	–	–	–	–
CC(C)(C)OC(=O)NC(Cc1ccc2cc(O)ccc2c1)C(=O)O (racemic)	> 300 µM	1	–	–	–	–	–	–	–	–
O=C(Cc1ccc(Cl)cc1)NC(Cc1ccc2cc(OCc3ccccc3F)ccc2c1)C(=O)O (racemic)	7.91 µM	1	12.9 µM	8.44 µM	–	inactive	inactive	15.6 µM	–	–
O=C(/C=C/c1ccccc1)NC(Cc1ccc2cc(OCc3ccccc3F)ccc2c1)C(=O)O (racemic)	8.88 µM	–	18.9 µM	14.7 µM	inactive	inactive	inactive	–	–	–
O=C(/C=C/c1ccccc1F)NC(Cc1ccc2cc(OCc3ccccc3F)ccc2c1)C(=O)O (racemic)	2.49 µM	1	3.02 µM	4.58 µM	–	inactive	inactive	9.84 µM	–	–
O=C(/C=C/c1ccccc1Cl)NC(Cc1ccc2cc(OCc3ccccc3F)ccc2c1)C(=O)O (racemic)	1.25 µM	3	3.84 µM	3.08 µM	–	inactive	inactive	2.43 µM	Active	tde
O=C(/C=C/c1ccc(Cl)cc1)NC(Cc1ccc2cc(OCc3ccccc3F)ccc2c1)C(=O)O (racemic)	2.59 µM	1	4.33 µM	2.63 µM	–	inactive	inactive	16.3 µM	–	–
O=C(/C=C/c1ccccc1Br)NC(Cc1ccc2cc(OCc3ccccc3F)ccc2c1)C(=O)O (racemic)	1.77 µM	1	4.66 µM	2.89 µM	–	inactive	inactive	11 µM	–	–
O=C(/C=C/c1ccc(Br)cc1)NC(Cc1ccc2cc(OCc3ccccc3F)ccc2c1)C(=O)O (racemic)	1.57 µM	1	3.67 µM	2.49 µM	–	inactive	inactive	13 µM	–	–
O=C(/C=C/c1ccc(Cl)cc1Cl)NC(Cc1ccc2cc(OCc3ccccc3F)ccc2c1)C(=O)O (racemic)	4.22 µM	1	6.11 µM	8.93 µM	–	inactive	inactive	12.5 µM	–	–
O=C(/C=C/c1ccc(Cl)c(Cl)c1)NC(Cc1ccc2cc(OCc3ccccc3F)ccc2c1)C(=O)O (racemic)	4.71 µM	–	15.3 µM	5.63 µM	–	inactive	inactive	10.7 µM	–	–
COc1cccc(/C=C/C(=O)NC(Cc2ccc3cc(OCc4ccccc4F)ccc3c2)C(=O)O)c1 (racemic)	8.15 µM	1	15.2 µM	10.7 µM	–	inactive	inactive	16.4 µM	–	–

Second part, the compound after the results:

IC50 [1]	Ratio IC50 [2]	IC50 [3]	IC50 [4]	inhibition [5]	inhibition [6]	inhibition [7]	IC50 [8]	inhibition [9]	inhibition [10]	SMILES
> 300 µM	1	–	–	–	–	–	–	–	–	O=C(NC(Cc1ccc2cc(O)ccc2c1)C(=O)O)c1ccccc1 (racemic)
11.1 µM	1	–	–	–	–	–	–	–	–	CC(C)(C)OC(=O)NC(Cc1ccc2cc(OCc3ccccc3F)ccc2c1)C(=O)O (racemic)
24.7 µM	1	–	–	–	–	–	–	–	–	NC(Cc1ccc2cc(OCc3ccccc3F)ccc2c1)C(=O)O (racemic)
10.8 µM	1	17.5 µM	13.7 µM	inactive	inactive	inactive	–	–	–	O=C(COc1ccc(Cl)cc1)NC(Cc1ccc2cc(OCc3ccccc3F)ccc2c1)C(=O)O (racemic)
11.4 µM	–	27.3 µM	15.2 µM	inactive	inactive	inactive	–	–	–	O=C(CCc1ccccc1)NC(Cc1ccc2cc(OCc3ccccc3F)ccc2c1)C(=O)O (racemic)
2.79 µM	1	6.08 µM	5.13 µM	–	inactive	inactive	26.5 µM	–	–	O=C(/C=C/c1cccc(F)c1)NC(Cc1ccc2cc(OCc3ccccc3F)ccc2c1)C(=O)O (racemic)
3.38 µM	1	5.96 µM	6.6 µM	–	inactive	inactive	18.5 µM	–	–	O=C(/C=C/c1ccc(F)cc1)NC(Cc1ccc2cc(OCc3ccccc3F)ccc2c1)C(=O)O (racemic)
4 µM	1	7.24 µM	5.35 µM	–	inactive	inactive	13.2 µM	–	–	O=C(/C=C/c1cccc(Cl)c1)NC(Cc1ccc2cc(OCc3ccccc3F)ccc2c1)C(=O)O (racemic)
5.9 µM	1	9.21 µM	14 µM	inactive	inactive	inactive	–	–	–	COc1ccc(/C=C/C(=O)NC(Cc2ccc3cc(OCc4ccccc4F)ccc3c2)C(=O)O)cc1 (racemic)
4.45 µM	1	9.49 µM	7.04 µM	inactive	inactive	inactive	–	–	–	COc1ccc(/C=C/C(=O)NC(Cc2ccc3cc(OCc4ccccc4F)ccc3c2)C(=O)O)cc1OC (racemic)
6.48 µM	1	18.2 µM	11.6 µM	inactive	inactive	inactive	–	–	–	Cc1ccc(/C=C/C(=O)NC(Cc2ccc3cc(OCc4ccccc4F)ccc3c2)C(=O)O)cc1 (racemic)
–	–	6.7 µM	–	–	–	–	–	–	–	C[C@H]1[C@H](C)CC[C@]2(C(=O)O)CC[C@]3(C)C(=CC[C@@H]4[C@@]5(C)CC[C@H](O)C(C)(C)[C@@H]5CC[C@]43C)[C@H]12 [URSOLIC ACID]
